Results taken from ChEMBL document CHEMBL1151172, “Further labdane and kaurane diterpenoids and other constituents from Plectranthus fruticosus” (2004).
Values after ≈ are worked out from the molar mass of the structure shown. Active and inactive are the calls of the source. The rule behind the calls is not given here.

Experiments:
Pseudomonas aeruginosa = assay: Antimicrobial activity against Pseudomonas aeruginosa ATCC 27853 by serial broth microdilution method; type: functional, organism-based
Method in brief: (§1)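 MIC by NCCLS serial broth microdilution in Mueller-Hinton broth. Compounds dissolved in DMSO and tested at graded concentrations from 250 to 7.8 µg/mL. A solvent blank was included.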

Escherichia coli = assay: Antimicrobial activity against Escherichia coli ATCC 25922 by serial broth microdilution method; type: functional; method in brief: as §1
Candida albicans = assay: Antimicrobial activity against Candida albicans CIP 3153A by serial broth microdilution method; type: functional, organism-based
Method in brief: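 Yeast MIC by serial broth microdilution following NCCLS, using YMA medium. Compounds were dissolved in DMSO and tested over graded concentrations from 250 to 7.8 µg/mL, with a solvent blank.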

Staphylococcus aureus = assay: Antimicrobial activity against Staphylococcus aureus ATCC 25923 by serial broth microdilution method; type: functional; method in brief: as §1

| MIC (Staphylococcus aureus) [µg/mL] | MIC (Escherichia coli) [µg/mL] | Compound | Activity (Pseudomonas aeruginosa) | Activity (Escherichia coli) | Activity (Candida albicans) |
| --- | --- | --- | --- | --- | --- |
| – | – | C=C1CC[C@@H]2[C@H]([C@H]3[C@H]1CC[C@@]3(O)CO)C2(C)C | inactive | inactive | inactive |
| – | – | COC(=O)[C@]1(C)CCC[C@@]2(C)[C@@H]3C[C@H](OC(C)=O)[C@@H]4C[C@]3(C=C4C)[C@H](O)C[C@@H]21 | inactive | inactive | inactive |
| – | – | C=C1[C@H]2C[C@@]3(CC[C@H]4[C@@](C)(CCC[C@@]4(C)C(=O)OC)[C@@H]3C[C@@H]2OC(C)=O)[C@H]1O | inactive | inactive | inactive |
| – | – | C=C1C[C@@]23CC[C@H]4[C@@](C)(CCC[C@@]4(C)C(=O)OC)[C@@H]2C[C@H](O)[C@@H]1C3 | inactive | inactive | inactive |
| < 7.8 | < 7.8 | NC[C@H]1O[C@H](O[C@H]2[C@H](O)[C@@H](O[C@H]3O[C@H](CO)[C@@H](O)[C@H](N)[C@H]3O)[C@H](N)C[C@@H]2N)[C@H](O)[C@@H](O)[C@@H]1O [KANAMYCIN] | – | – | – |
| – | – | CC1=C[C@]23C[C@H]1CC[C@H]2[C@]1(C)CCC[C@@](C)(C(=O)O)[C@H]1C[C@H]3O | inactive | inactive | inactive |
| – | – | C=C1C[C@]23C[C@H]1[C@@H](OC(C)=O)C[C@H]2[C@]1(C)CCC[C@@](C)(C(=O)O)[C@H]1C[C@H]3O | inactive | inactive | inactive |
| – | – | CC(=O)O[C@H]1C[C@@H]2[C@@]3(C=C(C=O)[C@H]1C3)CC[C@H]1[C@@]2(C)CCC[C@@]1(C)C(=O)O | inactive | inactive | inactive |
| 62.5 (≈ 161 µM) | – | COC(=O)[C@]1(C)CCC[C@@]2(C)[C@@H]3C[C@H](OC(C)=O)[C@@H]4C[C@]3(C=C4C=O)CC[C@@H]21 | inactive | inactive | inactive |
| – | – | C=C/C(C)=C\C[C@@H]1C(=C)CC[C@@H]2C(C)(C)[C@H](O)[C@@H](O)C[C@@]12C | inactive | inactive | inactive |
| – | – | COC(=O)[C@]1(C)CCC[C@@]2(C)[C@@H]3C[C@H](OC(C)=O)[C@@H]4C[C@@]3(CC[C@@H]21)[C@H]1O[C@]14C | inactive | inactive | inactive |
| – | – | C[C@@]12CCC[C@@](C)(C(=O)O)[C@H]1C[C@@H](O)[C@@]13C[C@@H](CC[C@@H]21)[C@]1(C)O[C@@H]13 | inactive | inactive | inactive |
| – | – | C=C1[C@H]2C[C@@]3(CC[C@H]4[C@@](C)(CCC[C@@]4(C)C(=O)O)[C@@H]3C[C@@H]2OC(C)=O)[C@H]1O | inactive | inactive | inactive |
